Measurements from ChEMBL document CHEMBL4028861, “Selective Nonsteroidal Glucocorticoid Receptor Modulators for the Inhaled Treatment of Pulmonary Diseases” (J Med Chem, 2017).
Converted amounts (≈) assume the structure as drawn. Values belong to the compound of their own block, whether it stands above or below them.

Experiments:
[1] = Intrinsic clearance in human hepatocytes assessed per million cells; format: ADME, cell-based, Hepatocyte; conditions: read-out: CLH
[2] = Lipophilicity, log D of the compound by chromatography; format: physicochemical
[3] = Solubility of the compound in phosphate buffer at pH 7.4 using liquid sample at 20 degreeC; format: physicochemical
Summary of the method: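 Solubility measured in 0.1 M phosphate buffer at pH 7.4 and 20 °C, starting from a 10 mM DMSO stock solution.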

[4] = Solubility of the compound in phosphate buffer at pH 7.4 using solid sample at 23 degreeC; format: physicochemical
Summary of the method: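 Solubility measured in 0.1 M phosphate buffer at pH 7.4 and 23 °C, starting from crystalline solid.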

[5] = Intrinsic clearance in Wistar Han rat hepatocytes assessed per 10^6 cells; format: ADME, cell-based, Hepatocyte; conditions: read-out: CLH
[6] = Clearance in Wistar Han rat at 1 umol/kg, iv administered as bolus dose by LC-MS/MS analysis; format: ADME, organism-based; conditions: in vivo
[7] = Volume of distribution at steady state in Wistar Han rat at 1 umol/kg, iv administered as bolus dose by LC-MS/MS analysis; format: ADME, organism-based; conditions: in vivo, read-out: Vdss
[8] = Terminal half life in Wistar Han rat 1 umol/kg, iv administered as bolus dose by LC-MS/MS analysis; format: ADME, organism-based; conditions: in vivo, read-out: beta t1/2 (converted)
[9] = Oral bioavailability in Wistar Han rat administered via gavage by LC-MS/MS analysis; format: ADME, organism-based; conditions: in vivo
[10] = Thermodynamic solubility of the compound in human intestinal fluid; format: physicochemical; conditions: read-out: Therm_solubility
Lung [11] = test: Drug uptake in Wistar Han rat lung at 0.1 umol/kg, administered as dry powder inhalation after 4 hrs by LC-MS/MS analysis; format: ADME; conditions: in vivo, inhaled_or_intranasal
Lung [12] = test: Drug uptake in Wistar Han rat lung at 0.1 umol/kg, administered as dry powder inhalation after 24 hrs by LC-MS/MS analysis; format: ADME, tissue-based; conditions: in vivo, inhaled_or_intranasal
[13] = AUC (0 to infinity) in Wistar Han rat lung at 0.1 umol/kg, administered as dry powder inhalation by LC-MS/MS analysis; format: ADME; design: dose 0.1 umol/kg, route respiratory (INHALATION), time infinity; conditions: inhaled or intranasal
[14] = Apparent terminal half life in Wistar Han rat lung at 0.1 umol/kg, administered as dry powder inhalation by LC-MS/MS analysis; format: ADME; conditions: inhaled or intranasal, read-out: betat1/2(app) (converted)
[15] = Mean residence time in Wistar Han rat lung at 0.1 umol/kg, administered as dry powder inhalation by LC-MS/MS analysis; format: ADME, tissue-based; conditions: inhaled or intranasal
[16] = Cmax in Wistar Han rat plasma at 0.1 umol/kg, administered as dry powder inhalation by LC-MS/MS analysis; format: ADME; design: dose 0.1 umol/kg, route respiratory (INHALATION); conditions: inhaled or intranasal
Rattus norvegicus [17] = test: Toxicity in inhaled CRL:CD Sprague Dawley rat model of sephadex induced lung edema assessed as induction of thymic involution administered once per day for 3 days; conditions: in vivo, inhaled_or_intranasal, 72 h
Summary of the method: (§1)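 Thymic involution scored in the same Sephadex-challenged rats dosed by inhalation, as a sensitive marker of systemic GR agonism.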

Rattus norvegicus [18] = test: Toxicity in inhaled CRL:CD Sprague Dawley rat model of sephadex induced lung edema assessed as induction of thymic involution administered once per day for 4 days; conditions: in vivo, inhaled_or_intranasal, 96 h; summary of the method: as §1
Lung [19] = test: Drug uptake in Wistar Han rat lung at 0.1 umol/kg, administered via intratracheal instillation after 4 hrs by LC-MS/MS analysis; format: ADME, tissue-based; conditions: in vivo, inhaled_or_intranasal
[20] = Drug degradation in human hepatocytes assessed as 5-hydroxy-indazole formation at 10 uM up to 120 mins by LC-MS/MS analysis; format: ADME, cell-based, Hepatocyte; conditions: 2 h
[21] = Drug degradation in rat hepatocytes assessed as 5-hydroxy-indazole formation at 10 uM up to 120 mins by LC-MS/MS analysis; format: ADME, cell-based, Hepatocyte; conditions: 2 h
[22] = Drug degradation in dog hepatocytes assessed as 5-hydroxy-indazole formation at 10 uM up to 120 mins by LC-MS/MS analysis; format: ADME, cell-based, Canis lupus familiaris, Hepatocyte; conditions: 2 h

hepatocyte CLint [1]: 21 µL/min/1e6 cells
chromatographic logD [2]: 3.7
solubility [3]: < 0.1 µM
solubility thermodynamic [4]: 0.23 µM (≈ 0.144 µg/mL)
hepatocyte CLint [5]: 25 µL/min/1e6 cells
clearance [6]: 68 mL/min/kg
Vd [7]: 0.97 L/kg
half-life [8]: 0.2 h
bioavailability [9]: 0.16%
solubility thermodynamic [10]: 2.1 µM (≈ 1.32 µg/mL)
Drug uptake (Lung [11]): 4.1 %ID
Drug uptake (Lung [12]): 0.18 %ID
AUC(0-inf) [13]: 26 µM·h
half-life [14]: 4.9 h
MRT [15]: 2.6 h
Cmax [16]: 21 nM
SMILES: C[C@H](NC(=O)C(C)(F)F)[C@H](Oc1ccc2c(cnn2-c2cccc(C(=O)NCc3cccnc3)c2)c1)c1ccc2c(c1)OCCO2
ED25 (Rattus norvegicus [17]): 0.012 mg/kg

hepatocyte CLint [1]: 29 µL/min/1e6 cells
chromatographic logD [2]: 3.7
solubility [3]: < 0.1 µM
solubility thermodynamic [4]: 0.02 µM (≈ 0.0121 µg/mL)
hepatocyte CLint [5]: 34 µL/min/1e6 cells
clearance [6]: 30 mL/min/kg
Vd [7]: 0.16 L/kg
half-life [8]: 0.1 h
bioavailability [9]: < 0.1%
solubility thermodynamic [10]: 0.6 µM (≈ 0.364 µg/mL)
Drug uptake (Lung [11]): 73 %ID
Drug uptake (Lung [12]): 32 %ID
AUC(0-inf) [13]: 740 µM·h
half-life [14]: 17 h
MRT [15]: 23 h
Cmax [16]: 7.4 nM
SMILES: C[C@H](NC(=O)C(C)(F)F)[C@H](Oc1ccc2c(cnn2-c2cccc(C(=O)N[C@@H]3CCOC3)c2)c1)c1ccc2c(c1)OCCO2 [VELSECORAT]
ED25 (Rattus norvegicus [17]): 0.04 mg/kg

hepatocyte CLint [1]: 33 µL/min/1e6 cells
chromatographic logD [2]: 5
SMILES: C[C@H](NC(=O)C(F)(F)F)[C@H](Oc1ccc2c(cnn2-c2ccc(F)cc2)c1)c1cccc(O)c1

hepatocyte CLint [1]: 9.7 µL/min/1e6 cells
chromatographic logD [2]: 2.9
solubility [3]: 19 µM (≈ 12 µg/mL)
SMILES: C[C@H](NC(=O)C(C)(F)F)[C@H](Oc1ccc2c(cnn2-c2cccc(C(=O)N3CCC[C@@H]3C(N)=O)c2)c1)c1ccc2c(c1)OCOC2

hepatocyte CLint [1]: < 2.1 µL/min/1e6 cells
chromatographic logD [2]: 6.1
SMILES: C[C@H](NC(=O)C(F)(F)F)[C@H](Oc1ccc2c(cnn2-c2ccc(F)cc2)c1)c1ccccc1

hepatocyte CLint [1]: 16 µL/min/1e6 cells
chromatographic logD [2]: 6
hepatocyte CLint [5]: 13 µL/min/1e6 cells
clearance [6]: 38 mL/min/kg
Vd [7]: 23 L/kg
half-life [8]: 4.7 h
bioavailability [9]: 37%
solubility thermodynamic [10]: 12 µM (≈ 5.85 µg/mL)
Drug uptake (Lung [11]): 0.7 %ID
Drug uptake (Lung [12]): 0 to 0.4 %ID
AUC(0-inf) [13]: 18 µM·h
half-life [14]: 7.5 h
MRT [15]: 1.5 h
Cmax [16]: 122 nM
Drug uptake (Lung [19]): 1 %ID
SMILES: COc1cccc([C@@H](Oc2ccc3c(cnn3-c3ccc(F)cc3)c2)[C@H](C)NC(=O)C(F)(F)F)c1 [AZD-5423]
ED25 (Rattus norvegicus [18]): 0.0046 mg/kg

hepatocyte CLint [1]: 20 µL/min/1e6 cells
chromatographic logD [2]: 3.4
SMILES: CCCC1O[C@@H]2C[C@H]3[C@@H]4CCC5=CC(=O)C=C[C@]5(C)[C@H]4[C@@H](O)C[C@]3(C)[C@]2(C(=O)CO)O1 (stereo partly specified) [BUDESONIDE]

chromatographic logD [2]: 5.7
SMILES: C[C@H](NC(=O)C(F)(F)F)[C@H](Oc1ccc2c(cnn2-c2ccc(F)cc2)c1)c1ccc2c(c1)OCCO2

hepatocyte CLint [1]: < 2.7 µL/min/1e6 cells
chromatographic logD [2]: 3.3
solubility [3]: 36 µM (≈ 20.7 µg/mL)
SMILES: C[C@H](NC(=O)C(C)(F)F)[C@H](Oc1ccc2c(cnn2-c2cccc(C(=O)N3CCC[C@@H]3C(N)=O)c2)c1)c1ccccc1

Drug metabolism [20]: Metabolite_Detected
Drug metabolism [21]: Metabolite_Detected
Drug metabolism [22]: Metabolite_Detected
SMILES: O=[14C](N[C@@H]1CCOC1)c1cccc(-n2ncc3cc(OS(=O)(=O)O)ccc32)c1

chromatographic logD [2]: 3.3
solubility [3]: 85 µM (≈ 48.9 µg/mL)
SMILES: C[C@H](NC(=O)C(C)(F)F)[C@H](Oc1ccc2c(cnn2-c2cccc(C(=O)N3CCC[C@H]3C(N)=O)c2)c1)c1ccccc1

hepatocyte CLint [1]: < 2.7 µL/min/1e6 cells
chromatographic logD [2]: 3.8
solubility [3]: 1 µM (≈ 0.597 µg/mL)
solubility thermodynamic [4]: 0.34 µM (≈ 0.203 µg/mL)
SMILES: C[C@H](NC(=O)C(C)(F)F)[C@H](Oc1ccc2c(cnn2-c2cccc(C(=O)NC3CCS(=O)(=O)C3)c2)c1)c1ccccc1 (stereo partly specified)

hepatocyte CLint [1]: 26 µL/min/1e6 cells
chromatographic logD [2]: 3.6
solubility [3]: 0.11 µM (≈ 0.0667 µg/mL)
solubility thermodynamic [4]: 0.03 µM (≈ 0.0182 µg/mL)
SMILES: C[C@H](NC(=O)C(C)(F)F)[C@H](Oc1ccc2c(cnn2-c2cccc(C(=O)N[C@H]3CCOC3)c2)c1)c1ccc2c(c1)OCOC2
